In ChEMBL document CHEMBL3872230, “Inhibition of the enzymes in the leukotriene and prostaglandin pathways in inflammation by 3-aryl isocoumarins” (Eur J Med Chem, 2016):
Activity calls are given as the source filed them. The calls are words filed in the database; no cut-off is given here.

B1: Polyunsaturated fatty acid 5-lipoxygenase (Homo sapiens), P09917 (protein)
chain: MPSYTVTVATGSQWFAGTDDYIYLSLVGSAGCSEKHLLDKPFYNDFERGAVDSYDVTVDEELGEIQLVRIEKRKYWLNDDWYLKYITLKTPHGDYIEFPCYRWITGDVEVVLRDGRAKLARDDQIHILKQHRRKELETRQKQYRWMEWNPGFPLSIDAKCHKDLPRDIQFDSEKGVDFVLNYSKAMENLFINRFMHMFQSSWNDFADFEKIFVKISNTISERVMNHWQEDLMFGYQFLNGCNPVLIRRCTELPEKLPVTTEMVECSLERQLSLEQEVQQGNIFIVDFELLDGIDANKTDPCTLQFLAAPICLLYKNLANKIVPIAIQLNQIPGDENPIFLPSDAKYDWLLAKIWVRSSDFHVHQTITHLLRTHLVSEVFGIAMYRQLPAVHPIFKLLVAHVRFTIAINTKAREQLICECGLFDKANATGGGGHVQMVQRAMKDLTYASLCFPEAIKARGMESKEDIPYYFYRDDGLLVWEAIRTFTAEVVDIYYEGDQVVEEDPELQDFVNDVYVYGMRGRKSSGFPKSVKSREQLSEYLTVVIFTASAQHAAVNFGQYDWCSWIPNAPPTMRAPPPTAKGVVTIEQIVDTLPDRGRSCWHLGAVWALSQFQENELFLGMYPEEHFIEKPVKEAMARFRKNLEAIVSVIAERNKKKQLPYYYLSPDRIPNSVAI

Experiments:
[1] = molecular target: T1, Polyunsaturated fatty acid 5-lipoxygenase (Homo sapiens) (UniProt P09917); assay: Inhibition of human recombinant 5-LOX expressed in Escherichia coli BL21 assessed as decrease in 5-HPETE production at 50 uM preincubated with enzyme followed by arachidonic acid substrate addition by UV-vis spectrophotometry
T1 sequence (whole entry): B1 chain

[2] = molecular target: T2, Polyunsaturated fatty acid 5-lipoxygenase (Homo sapiens, UniProt P09917); assay: Inhibition of human recombinant 5-LOX expressed in Escherichia coli BL21 assessed as decrease in 5-HPETE production preincubated with enzyme followed by arachidonic acid substrate addition by UV-vis spectrophotometry
T2 sequence (P09917 whole entry): B1 chain

[3] = molecular target: T3, Prostaglandin E synthase (Homo sapiens) (UniProt O14684); assay: Inhibition of mPGES1 in human HeLa cells assessed as reduction in TNF-alpha induced PGE2 production at 50 uM preincubated for 2 hrs followed by TNF-alpha addition for 24 hrs by ELISA; format: cell-based
T3 sequence (whole entry): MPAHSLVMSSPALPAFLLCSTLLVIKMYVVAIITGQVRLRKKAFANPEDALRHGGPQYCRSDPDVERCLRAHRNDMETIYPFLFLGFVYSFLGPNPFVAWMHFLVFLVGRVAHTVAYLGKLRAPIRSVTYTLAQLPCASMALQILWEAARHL
How it was run: (§1)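 Read-out was PGE2 released into the HeLa culture supernatant, measured with an ELISA kit.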

[4] = Antioxidant activity assessed as DPPH radical scavenging activity at 50 uM after 30 mins; format: functional
[5] = molecular target: T4, Prostaglandin E synthase/G/H synthase 2 (Homo sapiens) (UniProt P35354+O14684); assay: Inhibition of COX-2/mPGES1 in human HeLa cells assessed as reduction in TNF-alpha induced PGE2 production at 50 uM after 15 mins followed by ELISA; format: cell-based
T4 sequence (P35354 whole entry, looked up, one chain of several): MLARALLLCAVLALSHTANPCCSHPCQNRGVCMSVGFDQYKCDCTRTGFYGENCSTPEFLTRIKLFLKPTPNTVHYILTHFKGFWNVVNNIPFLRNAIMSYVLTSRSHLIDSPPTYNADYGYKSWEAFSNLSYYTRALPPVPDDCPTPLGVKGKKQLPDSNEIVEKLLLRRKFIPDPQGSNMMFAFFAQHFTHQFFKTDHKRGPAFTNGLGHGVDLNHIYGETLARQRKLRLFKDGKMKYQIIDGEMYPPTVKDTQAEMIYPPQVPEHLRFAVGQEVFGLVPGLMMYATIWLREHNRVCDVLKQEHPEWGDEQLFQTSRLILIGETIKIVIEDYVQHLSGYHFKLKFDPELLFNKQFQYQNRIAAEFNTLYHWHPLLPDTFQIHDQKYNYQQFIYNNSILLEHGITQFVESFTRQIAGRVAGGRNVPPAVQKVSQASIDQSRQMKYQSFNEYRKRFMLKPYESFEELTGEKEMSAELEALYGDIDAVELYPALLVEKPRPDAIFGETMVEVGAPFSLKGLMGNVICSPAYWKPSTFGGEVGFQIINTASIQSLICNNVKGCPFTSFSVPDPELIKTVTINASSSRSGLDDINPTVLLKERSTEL
How it was run: (§2)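 TNF-treated HeLa cells were exposed to compound for 15 min without added arachidonic acid. PGE2 released into the culture supernatant was measured by ELISA.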

[6] = molecular target: T4, Prostaglandin E synthase/G/H synthase 2 (Homo sapiens); assay: Inhibition of COX-2/mPGES1 in human HeLa cells assessed as reduction in TNF-alpha induced PGE2 production at 50 uM preincubated for 15 mins followed by arachidonic acid addition for 15 mins by ELISA; format: cell-based
How it was run: (§3)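 HeLa cells primed with TNF at 50 ng/ml to induce mPGES1, then exposed to compound for 15 min, then challenged with exogenous arachidonic acid for a further 15 min. PGE2 released into the culture supernatant was quantified by ELISA.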

HeLa [7] = assay: Inhibition of COX-2 mRNA expression in human HeLa cells at 50 uM by RT-PCR method; format: functional, cell-based
How it was run: (§4)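 Real-time PCR on treated HeLa cells. mRNA levels were normalized to untreated cells and to β-actin, and significance was assessed by 2-way ANOVA.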

HeLa [8] = assay: Increase in IFN-gamma mRNA expression in human HeLa cells at 50 uM by RT-PCR method relative to control; format: functional; how it was run: as §4
HeLa [9] = assay: Inhibition of mPGES1 mRNA expression in human HeLa cells at 50 uM by RT-PCR method; format: functional, cell-based; how it was run: as §4
HeLa [10] = assay: Increase in IL-6 mRNA expression in human HeLa cells at 50 uM by RT-PCR method relative to control; format: functional; how it was run: as §4
HeLa [11] = assay: Increase in TGF-beta3 mRNA expression in human HeLa cells at 50 uM by RT-PCR method relative to control; format: functional; how it was run: as §4
HeLa [12] = assay: Increase in NFkappaB mRNA expression in human HeLa cells at 50 uM by RT-PCR method relative to control; format: functional; how it was run: as §4
[13] = Cytotoxicity against human HeLa cells assessed as cell proliferation at 50 uM after 24 hrs by MTT assay; format: toxicity, cell-based; conditions: read-out: Activity
[14] = molecular target: T3, Prostaglandin E synthase (Homo sapiens); assay: Inhibition of mPGES1 in human HeLa cells assessed as reduction in TNF-alpha induced PGE2 production at 5 uM preincubated for 2 hrs followed by TNF-alpha addition for 24 hrs by ELISA; format: cell-based; how it was run: as §1
[15] = molecular target: T4, Prostaglandin E synthase/G/H synthase 2 (Homo sapiens); assay: Inhibition of COX-2/mPGES1 in human HeLa cells assessed as reduction in TNF-alpha induced PGE2 production at 5 uM after 15 mins followed by ELISA; format: cell-based; how it was run: as §2
[16] = molecular target: T4, Prostaglandin E synthase/G/H synthase 2 (Homo sapiens); assay: Inhibition of COX-2/mPGES1 in human HeLa cells assessed as reduction in TNF-alpha induced PGE2 production at 5 uM preincubated for 15 mins followed by arachidonic acid addition for 15 mins by ELISA; format: cell-based; how it was run: as §3
HeLa [17] = assay: Inhibition of COX-2 mRNA expression in human HeLa cells at 5 uM by RT-PCR method; format: functional, cell-based; how it was run: as §4
HeLa [18] = assay: Inhibition of mPGES1 mRNA expression in human HeLa cells at 5 uM by RT-PCR method; format: functional, cell-based; how it was run: as §4
Prostaglandin E synthase [19] = molecular target: T5, Prostaglandin E synthase (Homo sapiens, UniProt O14684); assay: Inhibition of mPGES1 in human A549 cells assessed as reduction in PGE2 production; format: cell-based
T5 sequence (O14684 whole entry): T3 sequence (whole entry)

[20] = molecular target: Prostaglandin G/H synthase 1 (Homo sapiens, UniProt P23219); assay: Inhibition of COX-1 (unknown origin)
Sequence of Prostaglandin G/H synthase 1 (P23219 whole entry): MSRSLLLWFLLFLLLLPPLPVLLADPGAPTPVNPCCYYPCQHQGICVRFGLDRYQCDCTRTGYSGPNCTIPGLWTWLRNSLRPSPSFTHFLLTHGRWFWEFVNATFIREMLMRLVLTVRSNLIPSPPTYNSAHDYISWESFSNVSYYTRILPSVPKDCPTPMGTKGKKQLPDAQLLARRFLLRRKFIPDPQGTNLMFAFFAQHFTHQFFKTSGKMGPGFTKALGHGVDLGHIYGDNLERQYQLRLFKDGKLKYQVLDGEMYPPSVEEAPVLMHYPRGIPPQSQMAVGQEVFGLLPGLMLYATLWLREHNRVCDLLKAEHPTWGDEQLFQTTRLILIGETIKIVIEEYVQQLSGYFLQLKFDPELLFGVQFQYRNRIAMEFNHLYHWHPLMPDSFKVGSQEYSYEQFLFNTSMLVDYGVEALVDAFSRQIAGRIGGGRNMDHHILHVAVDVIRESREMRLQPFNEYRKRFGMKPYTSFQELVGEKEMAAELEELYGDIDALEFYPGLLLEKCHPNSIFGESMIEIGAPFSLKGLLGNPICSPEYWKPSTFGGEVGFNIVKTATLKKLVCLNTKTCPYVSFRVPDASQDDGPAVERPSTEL

Prostaglandin E synthase [21] = molecular target: T5, Prostaglandin E synthase; assay: Inhibition of mPGES1 in human HeLa cells assessed as reduction in TNF-alpha induced PGE2 production preincubated for 2 hrs followed by TNF-alpha addition for 24 hrs by ELISA; format: cell-based; how it was run: as §1
[22] = molecular target: T1, Polyunsaturated fatty acid 5-lipoxygenase (Homo sapiens); conditions: 10 uM
[23] = substrate: O=c1oc(-c2ccc(O)c(O)c2)cc2ccccc12; conditions: Homo sapiens; 10 uM
[24] = substrate: O=c1oc(-c2ccc(O)c(O)c2)cc2ccccc12; conditions: Homo sapiens; 50 uM
[25] = substrate: O=c1oc(-c2ccc(O)c(O)c2)cc2ccccc12; conditions: Homo sapiens; 10 uM; remark: listed apart in the source
[26] = substrate: O=c1oc(-c2ccc(O)c(O)c2)cc2ccccc12; conditions: Homo sapiens; 50 uM; remark: listed apart in the source
[27] = substrate: COc1cc(-c2cc3cccc(O)c3c(=O)o2)cc(OC)c1OC; conditions: Homo sapiens; 10 uM
[28] = substrate: COc1cc(-c2cc3cccc(O)c3c(=O)o2)cc(OC)c1OC; conditions: Homo sapiens; 30 uM
[29] = substrate: COc1cc(-c2cc3cccc(O)c3c(=O)o2)cc(OC)c1OC; conditions: Homo sapiens; 10 uM; remark: listed apart in the source
[30] = substrate: COc1cc(-c2cc3cccc(O)c3c(=O)o2)cc(OC)c1OC; conditions: Homo sapiens; 30 uM; remark: listed apart in the source

Molecule	inhibition [1] [%]	inhibition [3] [%]	Activity [4] [%]	viability at 24 h, 50 µM [13] [%]	further results
O=c1oc(-c2ccc(O)c(O)c2)cc2ccccc12	84.1	78	53 to 53.2	78.7	IC50 [2]: 4.6 µM; inhibition [5]: 76%; inhibition [6]: 44%; inhibition (HeLa [7]): Active; fold change (FC) (HeLa [8]): 5.6; inhibition (HeLa [9]): Active; fold change (FC) (HeLa [10]): 1; fold change (FC) (HeLa [11]): 1; fold change (FC) (HeLa [12]): 1
CC1(C)Cc2c(-c3ccccc3)c(-c3ccc(Cl)cc3)c(CC(=O)O)n2C1 [LICOFELONE]	71	–	–	85	IC50 [2]: 0.5 µM; inhibition [14]: 48%; inhibition [15]: 81%; inhibition [16]: 54.7%; inhibition (HeLa [17]): Active; inhibition (HeLa [18]): Active; EC50 (Prostaglandin E synthase [19]): 0.1 µM; IC50 [20]: 0.8 µM
O=c1oc(-c2ccc(O)cc2)cc2ccccc12	34.1	65	17	81.4	–
COc1ccc(-c2cc3ccccc3c(=O)o2)cc1O	65.9	18	20	70.5	IC50 (Prostaglandin E synthase [21]): 9.7 µM
O=c1oc(-c2ccccc2)cc2cccc(O)c12	55.3	60	13.4	75.6	–
COc1cc(-c2cc3cccc(O)c3c(=O)o2)ccc1O	35.6	75	36.2	79.8	–
COc1cc(O)c2c(=O)oc(-c3ccccc3)cc2c1	49.2	54	16.6	78.1	–
COc1cc(-c2cc3cccc(O)c3c(=O)o2)cc(OC)c1OC	80 to 80.3	68	12 to 12.4	80.2	IC50 [2]: 12.4 µM; inhibition [22]: Active
COc1cc(-c2cc3ccccc3c(=O)o2)cc(OC)c1OC	72	73	15.8	75.7	IC50 [2]: 20.9 µM; IC50 (Prostaglandin E synthase [21]): 9.3 µM
O=c1oc(-c2ccccc2)cc2ccccc12	50	75	14	76.7	IC50 (Prostaglandin E synthase [21]): 9.5 µM
CC(c1cc2ccccc2s1)N(O)C(N)=O (centres undefined) [ZILEUTON]	–	50	33.6	78	–
O=c1oc(-c2ccc(O)cc2)cc2cccc(O)c12	36.4	74	12.6	70.6	IC50 (Prostaglandin E synthase [21]): 7.1 µM
O=C1O[C@H]([C@@H](O)CO)C(O)=C1O	–	–	82.2	–	–
COc1cc(O)c2c(=O)oc(-c3cc(OC)c(OC)c(OC)c3)cc2c1	36.2	14	15.4	60.5	–
O=c1oc(-c2ccc(O)c(O)c2)cc2cccc(O)c12 [THUNBERGINOL A]	40.9	74	49	68.7	inhibition [5]: 75%; inhibition [6]: 17%; inhibition (HeLa [7]): Active; fold change (FC) (HeLa [8]): 9.6; inhibition (HeLa [9]): Active; fold change (FC) (HeLa [10]): 1; fold change (FC) (HeLa [11]): 1; fold change (FC) (HeLa [12]): 1
COc1cc(-c2cc3ccccc3c(=O)o2)ccc1O	78.8	73	47.8	65	IC50 [2]: 22.8 µM
COc1ccc(-c2cc3cccc(O)c3c(=O)o2)cc1O	59.1	44	17.8	77.4	IC50 (Prostaglandin E synthase [21]): 11.3 µM
B1	–	–	–	–	Vmax [23]: 0.93 nmol/min; Vmax [24]: 0.64 nmol/min; Km [25]: 1.38 µM; Km [26]: 1.17 µM; Vmax [27]: 0.83 nmol/min; Vmax [28]: 0.93 nmol/min; Km [29]: 1.2 µM; Km [30]: 1.45 µM
